# Bioassay records deposited in PubChem BioAssay by several laboratories.
# Sampled rows, rich in hits. Any-hit rate of the full collection: about 1.8%.
# CXCR6 inh = CXCR6 receptor inhibitors, primary screen, cell-based, beta-arrestin, luminescence, CHO-K1 PathHunter, 1536-well | C-X-C chemokine receptor type 6 (Homo sapiens), O00574 | inhibition, % at 20 µM | hit rate 0.36% among 360,000 | AID 602244, 2012; in the data active means inhibition above about 34%, passing the limit was not always enough;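 further: antagonist mode with CXCL16 agonist at 10 nM final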
# APJ agonist = agonists of human apelin receptor APJ, primary screen, CHO-K1 cells, PathHunter beta-arrestin, luminescence; P35414; 0% DMSO wells, 100% apelin; activation, % at 20 µM; hit rate 0.11% among 330,000; AID 2520, 2010;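 active means activation more than six SD over the plate average, tested at 20 µM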
#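 assay system = CHO-K1 APJ beta-arrestin complementation cell line | input = cell density 1000 per well | dosing = compound 20 µM once, DMSO 1% | timing = compound 90 min 25 °C, reagent 1 h | measured by = luminescence from split beta-galactosidase complementation, Galacton Star/Emerald II substrate | read-out basis = APJ agonist activity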
# EBI2 block = EBI2 receptor antagonists, beta-arrestin recruitment, primary screen, cell-based, luminescence, 7a,25-OHC stimulation, uHTS. 7a,25-OHC stimulated. inhibition, % at 5 µM. hit rate 0.81% among 360,000. AID 651636, 2012; in the data active means inhibition above about 38%;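 further: enzyme fragment complementation signal reports receptor beta-arrestin coupling in cells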
# Target sequence (P32249 whole entry, looked up, the tested form may be a part): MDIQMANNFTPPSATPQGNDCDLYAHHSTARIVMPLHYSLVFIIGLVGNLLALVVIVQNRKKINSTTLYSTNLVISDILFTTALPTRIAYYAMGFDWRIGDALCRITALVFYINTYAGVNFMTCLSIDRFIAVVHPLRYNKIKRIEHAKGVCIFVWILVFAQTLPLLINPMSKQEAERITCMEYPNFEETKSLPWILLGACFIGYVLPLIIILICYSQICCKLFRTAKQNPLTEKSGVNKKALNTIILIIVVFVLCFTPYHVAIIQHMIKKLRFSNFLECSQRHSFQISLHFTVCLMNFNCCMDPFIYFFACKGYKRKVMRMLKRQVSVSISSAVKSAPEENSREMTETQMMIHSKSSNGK
# CCR6 antag = CCR6 receptor antagonists, primary screen, cell-based, CHO-K1, luminescence, beta-arrestin, uHTS; CHO-K1 CCR6 PathHunter beta-arrestin, CCL20-stimulated; C-C chemokine receptor type 6 (Homo sapiens), P51684; hit rate 0.49% among 340,000; inhibition, % at 20 µM; AID 493098, 2011;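 active means compounds whose inhibition of the agonist-driven luminescence signal at 20 µM reaches about 50%, limit read from the data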;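 further: cells stimulated with CCL20 at 14 nM final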
# Beta2AR agonist = beta2AR agonists driving receptor internalization, primary screen, cell-based, FAP fluorogen, flow cytometry | Am2.2-beta2AR cells | response, % (concentration not given with the values) | hit rate 0.43% among 340,000 | AID 504454, 2011 | Beta-2 adrenergic receptor (Homo sapiens), P07550;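 active means response above a set limit, near 3 SD of response in nonfluorescent compounds, cut at about 42% in these data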
# APJ antag = antagonists of human apelin receptor APJ, primary screen, CHO-K1 cells, beta-arrestin complementation, luminescence; inhibition, % at 20 µM; hit rate 0.32% among 330,000; AID 2521, 2010;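 active means inhibition above about 40% at 20 µM, limit read from the data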;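 further: cells challenged with 10 nM apelin-13 agonist together with compound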
# Hits are given with their value; – = inactive; · = not tested or not shown; ! = repeats disagree.
SMILES,CXCR6 inh,APJ agonist,EBI2 block,CCR6 antag,Beta2AR agonist,APJ antag
CC(C)Cc1ccccc1O,·,–,·,·,·,–
Cc1nc2ccsc2c(=O)n1-c1ccc(Cl)cc1,–,–,–,–,–,–
O=C(NCCO)c1ccc(Oc2ccc(C(F)(F)F)cc2[N+](=O)[O-])cc1,–,–,–,–,–,–
O=c1c(O)c(-c2ccccc2)oc2ccccc12,–,·,–,–,–,·
Cc1cccc(C)c1NC(=O)c1nc(S(=O)(=O)Cc2ccccc2)ncc1Cl,54,–,–,55,–,–
O=C1NC(=S)S/C1=C\C=C\c1ccc([N+](=O)[O-])o1,–,·,–,61,–,·
CCOc1ccc(C(=O)NC(=S)Nc2ccc(NC(=O)c3ccco3)c(C)c2)cc1[N+](=O)[O-],–,–,–,50,–,–
COC(=O)c1ccc(COc2ccccc2/C=C/C(=O)c2ccc(OCC(=O)O)cc2)cc1,–,–,–,–,47,–
O=C1N[C@H](Cc2ccccc2)COC(=O)[C@H](Cc2ccc(F)cc2)CC/C=C/C[C@H]1CC(=O)N(CCO)Cc1ccccc1,41,–,–,–,–,–
Oc1ccc(CN2CCc3ccccc3C2)c2cccnc12,–,–,67,–,–,–
COc1cc(/C=N/N=C(N)N)ccc1OCc1ccccc1Cl,–,22,–,–,54,–
O=C(c1nnsc1S(=O)c1ccc(Cl)cc1)N1CCOCC1 (centres undefined),67,–,–,74,–,–
COc1ccccc1-c1cc(NC=O)c2ncc(-c3cccc(C(C)=O)c3)n2c1,–,·,–,·,·,·
CCOC(=O)c1ccc(S(=O)(=O)N2CCN(CC(O)COc3ccc(C#N)cc3)CC2)cc1 (centres undefined),–,–,50,–,–,–
Nc1c(Cl)cc2c(c1Oc1ccccc1)C(=O)c1ccccc1C2=O,38,–,–,–,–,–
Cc1cc(OCC(=O)O/N=C(\N)c2ccccc2)ccc1Br,–,–,–,–,–,–
Nc1[nH]n2c(=O)cc(-c3ccccc3)nc2c1N=Nc1ccccc1,–,–,–,51,–,–
CCc1cccc(C)c1NC(=S)NCc1cccn1C,–,–,–,–,–,–
Cn1cnc(C(=O)N2CCc3ccccc3C2)c1C(=O)N1CCc2ccccc2C1,–,–,–,–,–,–
Cc1ccc(C)c(NC(=O)C2=CCN(S(=O)(=O)c3ccc(F)cc3)CC2)c1,–,–,–,–,–,–
COc1cc(N=Nc2ccc(Br)cc2)cc(C=O)c1O,53,·,–,·,·,·
O=C(/C=C\c1ccccc1OC(=O)c1ccccc1F)c1cc2ccccc2o1,–,–,45,–,–,–
C=CCn1cccc(/C=C/C(=O)c2ccc(C(C)(C)C)cc2)c1=S,–,·,44,–,–,·
Cc1occc1-c1nnc(SCC(=O)NCCc2ccccc2)o1,–,–,–,–,–,–
Cc1ccccc1NC(=O)c1nc(S(C)(=O)=O)ncc1Cl,–,–,–,–,–,–
SMILES,CXCR6 inh,APJ agonist,EBI2 block,CCR6 antag,Beta2AR agonist,APJ antag
c1ccc(C(c2nnnn2Cc2ccco2)N2CCN(c3nc4ccccc4s3)CC2)cc1 (centres undefined),–,–,36,–,–,–
COCCNC(=O)c1c(N)n(-c2ccccc2)c2nc3ccccc3nc12,–,–,–,–,–,–
CCOP(=O)(OCC)C(C#N)=C1SCN(c2ccc(Cl)cc2)CS1,–,–,–,82,–,–
Nc1c(Cl)cc2c(c1Br)Cc1ccccc1-2,–,·,–,–,–,·
COC(=O)n1c(SC)nc2ccccc21,–,–,–,–,78,–
COC(=O)CNc1cc(S(=O)(=O)N2CCCCC2)ccc1Oc1ccc(C(=O)OC)cc1,–,–,–,–,–,–
c1ccc2[nH]c(NN=C3CCCCCC3)nc2c1,–,–,–,–,–,–
CCN1CCN(Cc2ccc(NC(=O)c3ccc(C)c(NC(=O)C(=O)c4c[nH]c5ccccc45)c3)cc2C(F)(F)F)CC1,–,–,–,–,50,–
COc1ccccc1C(=O)NC1CCSc2ccccc21 (centres undefined),–,–,–,–,–,–
O=C(CN1CCN(S(=O)(=O)c2cc(Cl)ccc2Cl)CC1)Nc1ccc2c(c1)OCCO2,–,–,–,–,–,–
O=[N+]([O-])c1ccc(-c2cnc3ccccc3n2)cc1,–,–,–,–,–,–
Cn1cccc1Cc1nnc(SCC(=O)Nc2ccc3c(c2)OCO3)n1CCc1ccccc1,–,–,–,–,–,–
O=C(Nc1cccc(Cl)c1)c1cc(N=Nc2ccc([N+](=O)[O-])cc2Cl)ccc1O,64,–,–,100,–,56
CCN(CC)S(=O)(=O)c1ccc2c(c1)C(=NO)c1cc(S(=O)(=O)N(CC)CC)ccc1-2,–,–,50,–,–,–
O=C(/C=C/c1ccccc1[N+](=O)[O-])c1ccccc1Br,–,–,–,–,57,–
N#CC(C#N)=C1C=CC=CN1/C(=C\c1ccco1)C(=O)c1ccc(Br)cc1,103,·,77,104,75,·
COC(=O)C1=C(C)NC2=C(C(=O)CC(c3cccs3)C2)C1c1ccsc1 (centres undefined),–,·,–,58,–,·
CCOC(=O)c1c(C)oc2c(F)c(F)c(F)c(F)c2c1=O,–,–,–,–,43,–
CCCn1c(=S)[nH]c2cc(C(=O)N3CCc4ccccc4C3)ccc2c1=O,–,–,–,–,–,–
N#C/C(=C\c1ccc(-c2ccc([N+](=O)[O-])cc2)o1)C(=O)Nc1nc(-c2cccs2)cs1,–,–,–,58,–,–
Cc1ccccc1OCCCN1C(=O)C(=O)c2cccc(C)c21,–,–,–,58,–,48
O=C(CCCCN1CCCCC1)c1ccccc1,–,–,–,–,–,–
CC(C)NS(=O)(=O)c1ccc(OCC(=O)N(C)Cc2ccccc2)cc1,–,–,–,–,–,–
CCN1C/C(=C\c2cccc([N+](=O)[O-])c2)C(=O)/C(=C/c2cccc([N+](=O)[O-])c2)C1,–,·,–,73,85,·
CN1CCC2(CC1)N=C(c1ccc(F)cc1)C(=S)N2C(=O)c1ccc(C(C)(C)C)cc1,–,–,–,–,–,–
SMILES,CXCR6 inh,APJ agonist,EBI2 block,CCR6 antag,Beta2AR agonist,APJ antag
CCOc1ccc(NC(=O)CN(C)S(=O)(=O)c2cccs2)cc1,49,–,–,–,–,–
CC(C)C(C)NC(=O)CN1C(=O)NC2(CCc3ccccc32)C1=O (centres undefined),–,–,–,–,–,–
CC(C)(C)c1ccc(/C=N/N2C(=O)CSC2=S)cc1,–,–,–,–,65,–
COc1ccccc1N1CCN(C(=O)[C@@H]2CCCN2C2=NS(=O)(=O)c3ccccc32)CC1,–,·,–,·,·,·
O=C(CN(Cc1ccc(F)cc1)C(=O)CNS(=O)(=O)c1ccccc1)NCC1CCCO1 (centres undefined),–,–,–,–,–,–
COc1cc(/C=C/c2ccc3cccc(O)c3n2)ccc1O,43,–,–,67,–,–
